Source: ChEMBL document CHEMBL5724801, “EUbOPEN Chemogenomics Library - Multiplex” (2024)
Values joined by “and” are separate entries in the source; they are usually repeats but may differ in a detail not shown here. Equal values may be shown once.

Legend:
Fibroblast = test: Multiplex assay against human fibroblast; type: toxicity, cell-based
Procedure, shortened: (§1)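 At seeding, live cells were stained with Hoechst33342, BioTracker Green Microtubule Cytoskeleton Dye, MitoTracker Red and Annexin V Alexa Fluor 680. After compound addition they were imaged on a CQ1 microscope at 37°C and 5% CO2, and CellPathfinder machine-learning gating sorted them into Hoechst high-intensity objects or normal cells, with normal cells further split into healthy, pyknosed or fragmented nuclei and pyknosed cells into mitotic or apoptotic. Tubulin, mitochondrial-mass and membrane-permeability phenotypes are given as per cents of cells with healthy nuclei.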

HEK-293T = test: Multiplex assay against HEK293T; type: toxicity, cell-based; conditions: human; procedure, shortened: as §1
[1] = 12 h, 1 µM, compound concentration 1 uM
[2] = 12 h, 10 µM, compound concentration 10 uM
[3] = 24 h, 1 µM, compound concentration 1 uM
[4] = 24 h, 10 µM, compound concentration 10 uM
[5] = 48 h, 1 µM, compound concentration 1 uM
[6] = 48 h, 10 µM, compound concentration 10 uM

Compound: CN(C)C(=O)Cn1cc(-c2ccc(-c3nnc4ccccn34)cc2)cn1
- Population Apoptotic (%) (Fibroblast; [1]): 57% and 55%
- Population Fragmented Nuclei (%) (Fibroblast; [1]): 18% and 20%
- Population Healthy Nuclei (%) (Fibroblast; [1]): 60% and 58%
- Population Hoechst High Intensity Objects (%) (Fibroblast; [1]): 5%
- Population Membrane Permeable-Phenotype (%) (Fibroblast; [1]): 1% and 7%
- Population Mitochondria Different-Phenotype (%) (Fibroblast; [1]): 3% and 7%
- Population Mitotic Cells (%) (Fibroblast; [1]): 42% and 44%
- Population Normal (%) (Fibroblast; [1]): 94%
- Population Pyknosed Nuclei (%) (Fibroblast; [1]): 21% and 20%
- Population Tubulin-Different-Phenotype (%) (Fibroblast; [1]): 22% and 42%
- Total Cell Count (Fibroblast; [1]): 139 and 152
- Population Apoptotic (%) (Fibroblast; [2]): 52% and 39%
- Population Healthy Nuclei (%) (Fibroblast; [2]): 63% and 38%
- Population Hoechst High Intensity Objects (%) (Fibroblast; [2]): 3% and 8%
- Population Membrane Permeable-Phenotype (%) (Fibroblast; [2]): 0% and 15%
- Population Mitochondria Different-Phenotype (%) (Fibroblast; [2]): 6% and 18%
- Population Mitotic Cells (%) (Fibroblast; [2]): 47% and 60%
- Population Normal (%) (Fibroblast; [2]): 96% and 91%
- Population Pyknosed Nuclei (%) (Fibroblast; [2]): 28% and 29%
- Population Tubulin-Different-Phenotype (%) (Fibroblast; [2]): 31% and 70%
- Total Cell Count (Fibroblast; [2]): 140 and 123
- Population Apoptotic (%) (Fibroblast; [3]): 56% and 54%
- Population Fragmented Nuclei (%) (Fibroblast; [3]): 23%
- Population Healthy Nuclei (%) (Fibroblast; [3]): 60%
- Population Hoechst High Intensity Objects (%) (Fibroblast; [3]): 0% and 4%
- Population Membrane Permeable-Phenotype (%) (Fibroblast; [3]): 2% and 4%
- Population Mitochondria Different-Phenotype (%) (Fibroblast; [3]): 1% and 3%
- Population Mitotic Cells (%) (Fibroblast; [3]): 43% and 45%
- Population Normal (%) (Fibroblast; [3]): 99% and 95%
- Population Pyknosed Nuclei (%) (Fibroblast; [3]): 16%
- Population Tubulin-Different-Phenotype (%) (Fibroblast; [3]): 25% and 41%
- Total Cell Count (Fibroblast; [3]): 144 and 142
- Population Apoptotic (%) (Fibroblast; [4]): 65% and 26%
- Population Healthy Nuclei (%) (Fibroblast; [4]): 65% and 40%
- Population Hoechst High Intensity Objects (%) (Fibroblast; [4]): 5% and 9%
- Population Membrane Permeable-Phenotype (%) (Fibroblast; [4]): 2% and 10%
- Population Mitochondria Different-Phenotype (%) (Fibroblast; [4]): 5% and 6%
- Population Mitotic Cells (%) (Fibroblast; [4]): 34% and 73%
- Population Normal (%) (Fibroblast; [4]): 94% and 90%
- Population Pyknosed Nuclei (%) (Fibroblast; [4]): 24% and 22%
- Population Tubulin-Different-Phenotype (%) (Fibroblast; [4]): 25% and 71%
- Total Cell Count (Fibroblast; [4]): 140 and 126
- Population Apoptotic (%) (Fibroblast; [5]): 58% and 42%
- Population Fragmented Nuclei (%) (Fibroblast; [5]): 22% and 28%
- Population Healthy Nuclei (%) (Fibroblast; [5]): 61% and 52%
- Population Hoechst High Intensity Objects (%) (Fibroblast; [5]): 1% and 5%
- Population Membrane Permeable-Phenotype (%) (Fibroblast; [5]): 4% and 6%
- Population Mitochondria Different-Phenotype (%) (Fibroblast; [5]): 4% and 2%
- Population Mitotic Cells (%) (Fibroblast; [5]): 41% and 57%
- Population Normal (%) (Fibroblast; [5]): 98% and 94%
- Population Pyknosed Nuclei (%) (Fibroblast; [5]): 16% and 18%
- Population Tubulin-Different-Phenotype (%) (Fibroblast; [5]): 29% and 46%
- Total Cell Count (Fibroblast; [5]): 151 and 147
- Population Apoptotic (%) (Fibroblast; [6]): 52% and 60%
- Population Fragmented Nuclei (%) (Fibroblast; [6]): 16% and 44%
- Population Healthy Nuclei (%) (Fibroblast; [6]): 66% and 47%
- Population Hoechst High Intensity Objects (%) (Fibroblast; [6]): 2% and 3%
- Population Membrane Permeable-Phenotype (%) (Fibroblast; [6]): 0% and 18%
- Population Mitochondria Different-Phenotype (%) (Fibroblast; [6]): 2% and 8%
- Population Mitotic Cells (%) (Fibroblast; [6]): 47% and 40%
- Population Normal (%) (Fibroblast; [6]): 97% and 96%
- Population Pyknosed Nuclei (%) (Fibroblast; [6]): 17% and 7%
- Population Tubulin-Different-Phenotype (%) (Fibroblast; [6]): 38% and 73%
- Total Cell Count (Fibroblast; [6]): 137 and 131
- Population Apoptotic (%) (HEK-293T; [1]): 31% and 43%
- Population Fragmented Nuclei (%) (HEK-293T; [1]): 7%
- Population Healthy Nuclei (%) (HEK-293T; [1]): 80% and 79%
- Population Hoechst High Intensity Objects (%) (HEK-293T; [1]): 9% and 10%
- Population Membrane Permeable-Phenotype (%) (HEK-293T; [1]): 0%
- Population Mitochondria Different-Phenotype (%) (HEK-293T; [1]): 40% and 59%
- Population Mitotic Cells (%) (HEK-293T; [1]): 68% and 56%
- Population Normal (%) (HEK-293T; [1]): 90% and 89%
- Population Pyknosed Nuclei (%) (HEK-293T; [1]): 11% and 12%
- Population Tubulin-Different-Phenotype (%) (HEK-293T; [1]): 32% and 27%
- Total Cell Count (HEK-293T; [1]): 432 and 337
- Population Apoptotic (%) (HEK-293T; [2]): 32% and 51%
- Population Fragmented Nuclei (%) (HEK-293T; [2]): 9% and 7%
- Population Healthy Nuclei (%) (HEK-293T; [2]): 76% and 80%
- Population Hoechst High Intensity Objects (%) (HEK-293T; [2]): 7% and 8%
- Population Membrane Permeable-Phenotype (%) (HEK-293T; [2]): 0%
- Population Mitochondria Different-Phenotype (%) (HEK-293T; [2]): 61% and 55%
- Population Mitotic Cells (%) (HEK-293T; [2]): 67% and 48%
- Population Normal (%) (HEK-293T; [2]): 92% and 91%
- Population Pyknosed Nuclei (%) (HEK-293T; [2]): 14% and 12%
- Population Tubulin-Different-Phenotype (%) (HEK-293T; [2]): 42% and 18%
- Total Cell Count (HEK-293T; [2]): 427 and 356
- Population Apoptotic (%) (HEK-293T; [3]): 27% and 46%
- Population Fragmented Nuclei (%) (HEK-293T; [3]): 10% and 9%
- Population Healthy Nuclei (%) (HEK-293T; [3]): 77% and 82%
- Population Hoechst High Intensity Objects (%) (HEK-293T; [3]): 6% and 7%
- Population Membrane Permeable-Phenotype (%) (HEK-293T; [3]): 0%
- Population Mitochondria Different-Phenotype (%) (HEK-293T; [3]): 28% and 44%
- Population Mitotic Cells (%) (HEK-293T; [3]): 72% and 53%
- Population Normal (%) (HEK-293T; [3]): 93% and 92%
- Population Pyknosed Nuclei (%) (HEK-293T; [3]): 12% and 7%
- Population Tubulin-Different-Phenotype (%) (HEK-293T; [3]): 22% and 18%
- Total Cell Count (HEK-293T; [3]): 595 and 447
- Population Apoptotic (%) (HEK-293T; [4]): 35% and 61%
